PREPL inh: inhibits the human prolyl oligopeptidase-like enzyme; 320,000 tested, 0.68% active; recombinant PREPL, fluorescence polarization activity-based probe; inhibition, % at 5.96 µM; in the data active means inhibition above about 43%;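 further: 0% = enzyme with DMSO and 100% = wells lacking enzyme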
CHOP inhibitor: blocks CHOP induction under ER stress; 220,000 tested, 3.8% active; inhibition, % at 10 µM; CHO-K1 CHOP-promoter luciferase, tunicamycin-induced, 15-18 h; AID 2732;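 active means compounds that reduced the stress-induced luciferase reporter signal by more than about 70% of percent inhibition, limit read from the data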;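 further: 0% = tunicamycin plus vehicle and 100% = wells without tunicamycin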
NR3A LBD binder: NR3A (human) ligand-binding domain modulation; NR3A LBD differential scanning fluorimetry, Tm shift; 0% = protein alone, 100% = glycine-bound protein; Tm shift relative to glycine control, % at 25 µM; 340,000 tested, 2.5% active; AID 1259313;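 active means melting temperature shift of at least 10% of the positive control shift, at one fixed dose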
Beta cell apopt: beta cell apoptosis inhibition. INS-1E cytokine-induced death, ATP luminescence, 48 h; percent of positive-control rescue, neutral wells zero. protection from apoptosis, % (concentration not given with the values). 300,000 tested, 0.8% active;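 active means Every replicate reaches about 75%, or at least half do and their mean reaches it too, limit read from the data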;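 further: 0% = cytokine-treated negative control wells and 100% = positive control rescue; higher means more ATP so stronger rescue from cytokine killing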
T cruzi inh: T. cruzi replication inhibition | AID 1885 | 300,000 tested, 1.4% active | T. cruzi beta-gal in NIH3T3, luminescence, 90 h | inhibition, % (concentration not given with the values);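 active means mean inhibition across valid replicates above about 55%, limit read from the data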;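 further: signal also drops with host cell toxicity which is not excluded here; 0% = plate median of DMSO wells and 100% = zero luminescence signal; higher percent means less beta-gal luminescence so fewer parasites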
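compound dosing = single 50 nL compound addition per well in DMSO | material = NIH/3T3 host cells with β-galactosidase reporter T. cruzi | input = 5,000 host fibroblasts per well | timing = ≥90 h infection period, 3 h prior cell attachment | read-out basis = percent inhibition of parasite-derived β-gal signal | detection = GalScreen β-gal luminescence, detergent lysis, 60 min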
CSC inhib: blocks cancer stem cells | cancer stem cell-like cells viability, luminescence | inhibition, % at 7.5 µM | 300,000 tested, 1.1% active; in the data active means inhibition above about 75%; tested in HMLE shEcad cells
An asterisk follows results filed as active; ! = a repeat was not active. Hits are enriched below; roughly 6.7% of the tested compounds scored in any of these assays.

`Clc1ccc(-c2csc(N/N=C\c3cccnc3)n2)cc1` gave PREPL inh 24, CHOP inhibitor 70, NR3A LBD binder 4, Beta cell apopt 2, T cruzi inh 55* and CSC inhib -13.
CC(C)Sc1nc2ccccc2n1CC(=O)O was read as PREPL inh 6, CHOP inhibitor 7, NR3A LBD binder 0, Beta cell apopt -3, T cruzi inh -8 and CSC inhib 7.
CCNC(=O)CC1C(=O)N(CC)C(=S)N1NC(=O)c1ccccc1 (centres undefined) was read as PREPL inh -3, CHOP inhibitor 14, NR3A LBD binder 1, Beta cell apopt -4, T cruzi inh -3 and CSC inhib -18.
`CCOC(=O)COc1cc(-n2c(=S)[nH]c3cc(OC)c(OC)cc3c2=O)c(Cl)cc1Cl` gave PREPL inh -3, CHOP inhibitor 6, NR3A LBD binder 13*, Beta cell apopt -1, T cruzi inh -9 and CSC inhib 3.
For COc1ccc(N2C(=O)CC(Sc3nc4c(cc3C#N)CCC4)C2=O)cc1 (centres undefined) the results were PREPL inh 3, CHOP inhibitor -2, NR3A LBD binder 2, Beta cell apopt 1, T cruzi inh -3 and CSC inhib 10.
CCOC(=O)c1ccc(N=c2sc(C(=O)OC)cc(=O)n2CCCN2CCOCC2)cc1 was read as PREPL inh -7, CHOP inhibitor 42, NR3A LBD binder -3, Beta cell apopt -1, T cruzi inh 20 and CSC inhib 101*!.
Screening CCNC(=S)N/N=C/c1cccc(OCc2c(F)cccc2Cl)c1 returned PREPL inh 11, CHOP inhibitor 42, NR3A LBD binder -7, T cruzi inh 59* and CSC inhib 32.
`CC(C)(C)c1ccc2c(c1)OC(C(=O)N/N=C\c1ccc[nH]1)CO2` (centres undefined) gave PREPL inh 31, NR3A LBD binder -3, Beta cell apopt 70, T cruzi inh 13 and CSC inhib 119*.
c1csc(CNc2ncnc3sccc23)c1 was read as PREPL inh 3, NR3A LBD binder 2, Beta cell apopt 80*, T cruzi inh -27 and CSC inhib -1.
For Cc1ncc([N+](=O)[O-])n1S(=O)(=O)c1ccc2c(c1)OCCO2 the results were NR3A LBD binder 0.
`COc1cc(/C=N\NC(=O)CNC(=O)C2COc3ccccc3O2)ccc1O` (centres undefined) gave PREPL inh 0, CHOP inhibitor 7, NR3A LBD binder -2, Beta cell apopt 3, T cruzi inh 4 and CSC inhib 12.
Screening CN(C)/C=C1\N=C(c2ccccc2)OC1=O returned PREPL inh -1, CHOP inhibitor 9, NR3A LBD binder -1, Beta cell apopt 3, T cruzi inh 4 and CSC inhib -10.
`CCN(CC)c1nc(-c2ccccn2)nc(-c2ccccc2)c1C#N` gave PREPL inh 6, CHOP inhibitor 58, NR3A LBD binder -2, T cruzi inh 58* and CSC inhib -15.
Cc1ccc2nc3c(cc2c1)CN(Cc1ccco1)C(=NCC1CCCO1)S3 (centres undefined) was read as PREPL inh -4, CHOP inhibitor -56, NR3A LBD binder 4, T cruzi inh 39 and CSC inhib 48.
CCC(=O)Nc1ccc(NC(=S)NC(=O)/C=C/c2ccccc2)cc1 was read as PREPL inh -14, CHOP inhibitor 92*, NR3A LBD binder 15*, Beta cell apopt 3, T cruzi inh -11 and CSC inhib 5.
`O=C(CSC1=NS(=O)(=O)c2cc(Cl)ccc2N1)c1ccc(Cl)cc1` gave PREPL inh 4, NR3A LBD binder 12*, Beta cell apopt -3, T cruzi inh -2 and CSC inhib 8.
Screening CCOC(=O)C1=C(O)C(=O)NC(c2ccccc2)=C(OCC)C1 returned PREPL inh -1, CHOP inhibitor 95*, NR3A LBD binder 0, Beta cell apopt -7, T cruzi inh -11 and CSC inhib -5.
For Cc1cccc(-n2c(SCc3ccc([N+](=O)[O-])cc3)nnc2-c2c[nH]c3ccccc23)c1 the results were PREPL inh 16, CHOP inhibitor 25, NR3A LBD binder 7, Beta cell apopt 4 and T cruzi inh 66*.
For Cc1ccc(Cl)c(OCCN2CCc3ccccc3C2)c1 the results were PREPL inh -6, NR3A LBD binder 0, T cruzi inh 21 and CSC inhib 33.

Bioassay records as filed in PubChem.
